Experimental data reported in ChEMBL document CHEMBL1148153, “New 3-O-acyl betulinic acids from Strychnos vanprukii Craib” (J Nat Prod, 2004).

Experiments:
[1] = test system: Human immunodeficiency virus 1; test: Antiviral activity against HIV1 3B infected in human HOG.R5 cells after 4 days; type: functional, organism-based; conditions: Human immunodeficiency virus 1, 3B, HOG.R5, 96 h
In short: (§1)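 GFP reporter HOG.R5 cells in microtiter wells infected with HIV-1 IIIB (2.5 ng/mL p24) with test agent present. Fluorescence read after 4 days. Selectivity index taken as CC50 in uninfected parallel HOG.R5 cultures divided by antiviral IC50.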

CEM-SS = test: Cytotoxicity against human CEM-SS cells at 40 ug/ml after 6 days by MTS assay; type: cell-based; conditions: 144 h
In short: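 Run alongside the CPE assay as uninfected toxicity controls. CEM-SS cells at (2-3) × 10^4 cells/mL in RPMI 1640 with 10% heat-inactivated FBS and 4 mM L-glutamine, plus compound without virus. After 6 days at 37 °C, MTS/PES added (final 317 µg/mL and 50 µM) for 4 h. Absorbance at 490/650 nm gives % viability and CC50.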

[2] = Cytotoxicity against human HOG.R5 cells at 40 ug/ml after 4 days; type: cell-based; conditions: 96 h
In short: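 HOG.R5 cultures run in parallel with the infection assay, given identical test-agent concentrations with virus omitted. After 4 days, viability monitored by microscopic and fluorometric measurement and CC50 derived.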

[3] = test system: Human immunodeficiency virus 1; test: Antiviral activity against HIV1 3B infected in human CEM-SS cells assessed as inhibition of virus-induced cytopathic effect after 6 days by MTS assay; type: functional; conditions: for EC50: Human immunodeficiency virus 1, 3B, 144 h, read-out: ED50 (the source's name)
In short: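 CEM-SS cells split 1:2 the day before, then washed and resuspended at (2-3) × 10^4 cells/mL in RPMI 1640 with 10% heat-inactivated FBS, 4 mM L-glutamine, penicillin/streptomycin. Compounds diluted in complete medium. HIV-1 IIIB added at ~2 ng p24/mL (MOI ~0.4). Incubated 6 days at 37 °C, 5% CO2. MTS/PES added (final 317 µg/mL and 50 µM) for 4 h. Read at 490/650 nm as % CPE reduction; five-concentration dose-response.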

HUVEC = test: Cytotoxicity against HUVEC cells; type: functional; conditions: Homo sapiens, read-out: ED50 (the source's name)
[4] = Selectivity index, ratio of CC50 for human HOG.R5 cells to IC50 for HIV1 3B; type: functional; in short: as §1
[5] = Cytotoxicity against human HOG.R5 cells after 4 days; type: cell-based
In short: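 GFP-based HOG.R5 reporter cells in microtiter wells treated with compounds without virus, in parallel with HIV-1 IIIB-infected (2.5 ng/mL p24) cultures. After 4 days, viability judged by combined microscopic and fluorometric measurement. CC50 = concentration mediating 50% cytotoxicity.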

[6] = Cytotoxicity against human CEM-SS cells after 6 days by MTS assay; type: cell-based
In short: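 CEM-SS cells split 1:2 the day before, then washed and resuspended at (2-3) × 10^4 cells/mL in RPMI 1640 with 10% heat-inactivated FBS, 4 mM L-glutamine, penicillin/streptomycin. Compounds diluted in complete medium, virus omitted (toxicity controls). 6 days at 37 °C, 5% CO2; MTS/PES added (final 317 µg/mL and 50 µM), 4 h further, A490/650. CC50 = 50% cytotoxic concentration.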

SK-MEL-2 = test: Cytotoxicity against human SK-MEL-2 cells; type: functional; conditions: read-out: ED50 (the source's name)
Col2 = test: Cytotoxicity against human Col2 cells; type: functional; conditions: read-out: ED50 (the source's name)
LNCaP = test: Cytotoxicity against human LNCAP cells; type: functional; conditions: read-out: ED50 (the source's name)
KB = test: Cytotoxicity against human KB cells; type: functional; conditions: read-out: ED50 (the source's name)
Lu1 = test: Cytotoxicity against human Lu1 cells; type: functional; conditions: read-out: ED50 (the source's name)
[7] = test system: Human immunodeficiency virus 1; test: Antiviral activity against HIV1 3B infected in human CEM-SS cells assessed as inhibition of virus-induced cytopathic effect at 2.7 uM after 6 days by MTS assay; type: functional; conditions: Human immunodeficiency virus 1, 3B, 144 h
In short: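 CEM-SS cells split 1:2 the day before, then washed and resuspended at (2-3) × 10^4 cells/mL in RPMI 1640 with 10% heat-inactivated FBS, glutamine and antibiotics. Infected with HIV-1 IIIB (~2 ng p24/mL, MOI ~0.4) alongside test agent. Incubated 6 days at 37 °C, 5% CO2. MTS/PES added (final 317 µg/mL and 50 µM) for 4 h. Absorbance read at 490/650 nm and reported as % CPE reduction.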

[8] = Selectivity index, ratio of CC50 for human CEM-SS cells to IC50 for HIV1 3B; type: functional
In short: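 CEM-SS cells at (2-3) × 10^4 cells/mL in RPMI 1640/10% FBS infected with HIV-1 IIIB (~2 ng p24/mL, MOI ~0.4) in presence of compounds. After 6 days at 37 °C, viability by MTS/PES reduction (4 h, A490/650). ED50 is 50% cytoprotection against viral CPE. SI = CC50 in uninfected parallel cells / ED50.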

## CC(C)Nc1cccnc1N1CCN(C(=O)c2cc3cc(NS(C)(=O)=O)ccc3[nH]2)CC1.CS(=O)(=O)O [DELAVIRDINE MESYLATE]
[1]
  IC50: 0.02 µM
CEM-SS
  Activity: Non-toxic
[2]
  Activity: Non-toxic
[3]
  EC50: 0.06 µM

## Cc1c(O)cccc1C(=O)N[C@@H](CSc1ccccc1)[C@H](O)CN1C[C@H]2CCCC[C@H]2C[C@H]1C(=O)NC(C)(C)C
[1]
  IC50: 0.09 µM
CEM-SS
  Activity: Non-toxic
[2]
  Activity: Non-toxic
[3]
  EC50: 0.03 µM

## C=C(C)[C@@H]1CC[C@]2(C(=O)O)CC[C@]3(C)[C@H](CC[C@@H]4[C@@]5(C)CC[C@H](OC(=O)/C=C\c6ccc(O)c(OC)c6)C(C)(C)[C@@H]5CC[C@]43C)[C@@H]12
HUVEC
  EC50: 6.2 µM
[1]
  IC50: 11.1 µM
[4]
  Ratio CC50/IC50: 2
[5]
  CC50 at 96 h: 22.2 µM
[6]
  CC50 at 144 h: < 1.6 µM
SK-MEL-2
  EC50: 3.8 µM
Col2
  EC50: 7.4 µM
LNCaP
  EC50: 5.2 µM
[3]
  Activity: Toxic
KB
  EC50: 5.4 µM
Lu1
  EC50: 15.7 µM

## C=C(C)[C@@H]1CC[C@]2(C(=O)O)CC[C@]3(C)[C@H](CC[C@@H]4[C@@]5(C)CC[C@H](OC(=O)/C=C/c6ccc(O)c(OC)c6)C(C)(C)[C@@H]5CC[C@]43C)[C@@H]12
HUVEC
  EC50: 9.5 µM
[1]
  IC50: 5.1 µM
[4]
  Ratio CC50/IC50: 3
[5]
  CC50 at 96 h: 13.4 µM
[6]
  CC50 at 144 h: < 1.6 µM
SK-MEL-2
  EC50: 3.8 µM
Col2
  EC50: 5.4 µM
LNCaP
  EC50: 3.2 µM
[3]
  Activity: Toxic
KB
  EC50: 2.5 µM
Lu1
  EC50: 8.5 µM

## C[C@H]1[C@H](C)CC[C@]2(C(=O)O)CC[C@]3(C)C(=CC[C@@H]4[C@@]5(C)CC[C@H](O)C(C)(C)[C@@H]5CC[C@]43C)[C@H]12 [URSOLIC ACID]
[7]
  inhibition at 2.7 µM: 22%
[1]
  IC50: 14.4 µM
[4]
  Ratio CC50/IC50: 1
[5]
  CC50 at 96 h: 15.4 µM
[6]
  CC50 at 144 h: 21.9 µM

## C=C(C)[C@@H]1CC[C@]2(C(=O)O)CC[C@]3(C)[C@H](CC[C@@H]4[C@@]5(C)CC[C@H](OC(=O)/C=C\c6ccc(O)cc6)C(C)(C)[C@@H]5CC[C@]43C)[C@@H]12
HUVEC
  EC50: 6.8 µM
[1]
  IC50: 8 µM
[4]
  Ratio CC50/IC50: 2
[5]
  CC50 at 96 h: 15.9 µM
[6]
  CC50 at 144 h: < 1.7 µM
SK-MEL-2
  EC50: 3.8 µM
Col2
  EC50: 6 µM
LNCaP
  EC50: 3.2 µM
[3]
  Activity: Toxic
KB
  EC50: 4.3 µM
Lu1
  EC50: 11 µM

## CCCc1cc(=O)oc2c3c(c4c(c12)OC(C)(C)C=C4)O[C@H](C)[C@@H](C)[C@@H]3O [CALANOLIDE A]
[1]
  IC50: 0.07 µM
CEM-SS
  Activity: Non-toxic
[2]
  Activity: Non-toxic
[3]
  EC50: 0.31 µM

## C=C(C)[C@@H]1CC[C@]2(C(=O)O)CC[C@]3(C)[C@H](CC[C@@H]4[C@@]5(C)CC[C@H](O)C(C)(C)[C@@H]5CC[C@]43C)[C@@H]12 [BETULINIC ACID]
HUVEC
  EC50: 28.7 µM
[1]
  IC50: 3.1 µM
[4]
  Ratio CC50/IC50: 5
[5]
  CC50 at 96 h: 16.7 µM
[6]
  CC50 at 144 h: 5.9 µM
SK-MEL-2
  EC50: 1.3 µM
Col2
  EC50: 43.9 µM
[8]
  Ratio CC50/IC50: 3
LNCaP
  EC50: 27.4 µM
[3]
  EC50: 2 µM
KB
  EC50: 35.7 µM
Lu1
  EC50: 40.6 µM

## C=C(C)[C@@H]1CC[C@]2(C(=O)O)CC[C@]3(C)[C@H](CC[C@@H]4[C@@]5(C)CC[C@H](OC(=O)/C=C/c6ccc(O)cc6)C(C)(C)[C@@H]5CC[C@]43C)[C@@H]12
HUVEC
  EC50: 5.3 µM
[1]
  IC50: 5.6 µM
[4]
  Ratio CC50/IC50: 3
[5]
  CC50 at 96 h: 14.3 µM
[6]
  CC50 at 144 h: < 1.7 µM
SK-MEL-2
  EC50: 4.2 µM
Col2
  EC50: 6.6 µM
LNCaP
  EC50: 5.7 µM
[3]
  Activity: Toxic
KB
  EC50: 5.5 µM
Lu1
  EC50: 12.1 µM

## Nc1ccn([C@@H]2CS[C@H](CO)O2)c(=O)n1 [LAMIVUDINE]
CEM-SS
  Activity: Non-toxic
[2]
  Activity: Non-toxic
[3]
  EC50: 0.36 µM
